# Source: PubChem BioAssay
# OXTR ag: human OXTR agonists, primary screen, fluorescence, CHO-OTR cells, Fluo-8 calcium; Oxytocin receptor (Homo sapiens), P30559; Fluo-8 calcium fluorescence; normalized: DMSO 0%, oxytocin 100%; activation, % at 3 µM; hit rate 0.32% among 320,000;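 active means activation above the mean of all tested compounds plus 3 SD, cutoff set per screening run, cut at about 20% in these data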;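 further: peak over basal fluorescence ratio from a 100 s FLIPR kinetic read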
# CHO parental Ca: ATP-evoked calcium signal inhibitors, parental CHO, primary screen, counter-screen for OX1R antagonist project, cell-based, fluorescence, Fluo-8 calcium dye; parental CHO-K1, ATP-induced calcium, Fluo-8 fluorescence; hit rate 0.63% among 330,000; inhibition, % at 5.6 µM;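 active means inhibition above that plate's mean sample inhibition plus 3 SD, cut at about 26% in these data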;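 further: 0% = ATP-challenged DMSO wells and 100% = DMSO wells without ATP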
#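 Measured by: calcium-sensitive Fluo-8 fluorescence / Test system: CHO parental line / Controls: ATP-challenged DMSO wells low, unchallenged DMSO wells high / Measure: % inhibition / Compound: single nominal dose of 5.6 µM per compound / Replicates: single well per compound, no replicates / Reagent: ATP as calcium-mobilizing challenge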
# V1aR counter: agonists of human V1a receptor, primary screen, counter-screen for OXTR agonist project, fluorescence, CHO-V1R cells. Vasopressin V1a receptor (Homo sapiens), P37288. Fluo-8 calcium fluorescence, agonist mode; 0% DMSO, 100% 3 nM vasopressin. activation, % at 3 µM. hit rate 0.25% among 320,000;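 active means activation above the mean activation of all tested compounds plus 3 SD, per screening run, cut at about 20% in these data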;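 further: signal is peak over basal fluorescence ratio across a 100 second FLIPR read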
# OXTR potentiate: human OXTR potentiators, primary screen, fluorescence, CHO-OTR cells, Fluo-8 calcium. Oxytocin receptor (Homo sapiens), P30559. Fluo-8 calcium fluorescence, potentiator mode; 0% = oxytocin EC15, 100% = EC100. activation, % at 3 µM. hit rate 0.061% among 320,000;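 active means activation above that plate's cutoff, the mean activation of tested compounds plus 3 SD, cut at about 6.6% in these data, passing the limit was not always enough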;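 further: 100% uses oxytocin at 75 nM as the full agonist control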
#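 Material: human OTR in CHO cells. Compound: 3.0 µM, one dose. Timing: compound 6 min at room temperature before oxytocin, 100 s read. Evaluation: % activation of max/min ratio relative to oxytocin controls. Replication: single well per compound, singlicate. Signal: Fluo-8 calcium dye fluorescence.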
# OX1R antag-1: antagonists of human orexin 1 receptor (OX1R) | OX1R-expressing cells, FRET antagonist read-out | inhibition, % at 6.6 µM | hit rate 1.8% among 330,000 | Orexin/Hypocretin receptor type 1 (Homo sapiens), O43613; in the data active means inhibition mostly above about 38%, no sharp cut-off; inactive means mostly below about 40%;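 further: 0% = agonist challenge alone and 100% = reference antagonist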
# Target sequence (O43613 whole entry, looked up): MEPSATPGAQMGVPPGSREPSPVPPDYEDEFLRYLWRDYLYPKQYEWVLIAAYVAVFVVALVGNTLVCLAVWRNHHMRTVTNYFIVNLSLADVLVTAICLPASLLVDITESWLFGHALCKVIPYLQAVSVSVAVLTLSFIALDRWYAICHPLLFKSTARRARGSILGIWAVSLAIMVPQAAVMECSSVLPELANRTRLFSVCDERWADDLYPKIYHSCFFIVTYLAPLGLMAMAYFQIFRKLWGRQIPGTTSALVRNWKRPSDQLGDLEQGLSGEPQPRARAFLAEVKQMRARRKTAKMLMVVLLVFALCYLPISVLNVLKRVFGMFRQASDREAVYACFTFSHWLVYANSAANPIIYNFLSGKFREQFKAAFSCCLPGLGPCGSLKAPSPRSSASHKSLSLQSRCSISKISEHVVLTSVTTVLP
# OX1R antag-2: OX1R (HCRTR1) antagonists, primary screen, fluorescence, CHO/OX1R cells, Fluo-8 calcium, orexin A. Orexin/Hypocretin receptor type 1 (Homo sapiens), O43613. Fluo-8 calcium fluorescence. inhibition, % at 5 µM. hit rate 0.43% among 330,000;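 active means inhibition above its plate's threshold, mean inhibition of all tested compounds on the plate plus 3 SD, cut at about 37% in these data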;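 further: 0% = orexin A challenge wells and 100% = SB-334867-A antagonist wells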
# OX1R Fluo8 conf: OX1R (HCRTR1) antagonists, confirmation, fluorescence, CHO/OX1R cells, Fluo-8 calcium, orexin A; hit rate 38% among 1,100; inhibition, % at 5 µM; AID 492963, 2010; orexin A calcium Fluo-8 fluorescence; shares compounds with OX1R antag-2; in the data active means inhibition above about 29%;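 further: 0% = agonist challenge alone and 100% = reference antagonist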
# CHO Ca counter: ATP-evoked calcium inhibition in parental CHO, counter-screen for OX1R antagonist project, cell-based, fluorescence, CHO-K1, triplicate. shares compounds with OX1R antag-2. ATP-induced calcium, Fluo-8 fluorescence. inhibition, % at 5.6 µM. hit rate 9.3% among 1,100. AID 492965, 2010;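 active means inhibition above a per-plate limit, the mean inhibition of that plate's test compounds plus 3 SD, cut at about 25% in these data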;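 further: 0% = ATP challenge with DMSO and 100% = DMSO without ATP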
# * hit, by the source's call; . = no result shown. This is a sample that favours compounds with a hit; in the whole collection about 2.7% have one here.
SMILES,OXTR ag,CHO parental Ca,V1aR counter,OXTR potentiate,OX1R antag-1,OX1R antag-2,OX1R Fluo8 conf,CHO Ca counter
CC1=NN(c2ccc(C)cc2C)C(=O)C1C(c1ccccc1O)C1C(=O)N(c2ccc(C)cc2C)N=C1C (configuration not stated),0.6,-23.8,0.3,-0.2,16.1,-15.4,.,.
CCCN1CCC(=O)N([C@H](CSc2ccc(OC)cc2)CC(C)C)CC1,-0.3,-15.6,0.3,-4.0,24.3,-32.4,.,.
Cc1ccccc1-c1nnn(Cc2cccc(S(=O)(=O)N3CCOCC3)c2)n1,12.9,4.6,12.3,-11.6,10.2,43.5*,43.9*,15.5
COc1ccc(/C=N/NC(=O)c2cc3cc(OC)c(OC)cc3[nH]2)cc1,0.1,-14.1,1.8,-17.3,37.4,-23.1,.,.
CCCCN1CC[C@H]2C=CC[C@@H](C(=O)Nc3ccccc3)[C@H]2C1=O,-1.1,-10.3,-0.3,-0.9,52.8,-9.4,.,.
CC(=O)Nc1ccc(N/C(N)=N/c2nc(C)cc(C)n2)cc1,-0.2,-14.9,0.7,-8.0,8.2,-18.4,.,.
COc1ccc(NC(=O)CN(C)C(=O)/C=C/c2cn(-c3ccccc3)nc2-c2cccs2)cc1,-0.1,-26.2,0.6,3.0,25.2,-6.6,.,.
Cc1ccc(Oc2ccc(OCC(=O)NC3CCS(=O)(=O)C3)cc2)cc1 (configuration not stated),9.8,9.7,9.3,-12.9,20.7,-2.4,.,.
CCOc1ccc2c(c1)c1nnc(SCC(=O)NC3CC3)nc1n2C,-1.7,-1.3,-0.5,-0.8,57.0,-6.7,.,.
CC1(c2ccc(OC(F)F)cc2)NC(=O)N(CC(=O)Nc2ccc(N3CCCCC3)cc2)C1=O (configuration not stated),26.6*,14.2,26.8*,-21.1,-1.1,17.9,62.4*,31.7*
O=C1OC(/C=C/c2ccccc2)=NC/1=C\c1cccnc1,-0.6,5.6,-0.1,-11.1,23.0,50.3*,4.3,1.2
Cc1csc2ncnc(N3CCN(C(=S)Nc4ccc(C(F)(F)F)cc4)CC3)c12,11.0,0.2,9.4,-18.1,44.7,49.2*,22.1,44.7*
Cc1ccc(C(CC(=O)N2CCNCC2)c2ccccc2)c(O)c1C (configuration not stated),-2.1,-4.2,-0.6,-3.0,2.3,34.4,41.0*,31.3*
CC1(C)CC(=O)C=C(NCC(O)c2ccccc2)C1 (configuration not stated),0.1,9.0,1.5,-6.6,9.3,1.1,.,.
CCOC(=O)C1CCN(C(=O)CSCc2nc(-c3ccc(OCC)cc3)oc2C)CC1,5.1,16.8,6.6,-31.0,42.2,29.4,-2.2,16.5
O=C(Cn1cnc(S(=O)(=O)N2CCCCC2)c1)NCc1ccco1,0.9,-2.0,0.0,-1.6,11.6,1.1,.,.
COc1c(C)cc(Br)cc1C(=O)Nc1ccc(Cc2ccncc2)cc1,-2.1,17.8,2.4,-11.5,40.8,31.0,-8.6,-4.9
OCCNc1nc(-c2cccnc2)nc2ccccc12,0.7,-2.6,1.0,-3.9,5.7,-11.3,.,.
COc1ccc2[nH]c(C(=O)O)c(CCN3C(=O)c4cccc([N+](=O)[O-])c4C3=O)c2c1,0.4,9.1,0.5,-4.2,15.6,103.1*,-5.9,-1.0
O=C(O)c1cc(NS(=O)(=O)c2ccc(F)cc2)cc(NS(=O)(=O)c2ccc(F)cc2)c1,1.1,-12.4,1.0,-10.1,1.3,-23.8,.,.
O=C(CSc1cccc[n+]1[O-])NC1CCCCC1,0.8,5.0,0.3,-5.7,0.4,-8.8,.,.
O=C(CSc1nnc(C2CC2)n1CC1CCCO1)Nc1cccc(Cl)c1 (configuration not stated),0.7,7.1,1.4,-5.4,16.4,-2.0,.,.
CCOC(=O)Nc1ccc(N2CCOCC2)c(S(=O)(=O)Nc2ccc(Cl)cc2)c1,0.9,-18.4,1.3,-10.6,3.6,-13.9,.,.
Cc1ccc(OCC(=O)NCCc2c[nH]c3ccccc23)cc1,-0.1,-5.2,2.2,-13.7,22.9,-1.3,.,.
COc1cc2c(cc1OC)CN(C(=O)Cn1ccccc1=O)CC2,0.4,-3.2,0.7,-2.1,7.7,50.7*,0.6,-1.4
SMILES,OXTR ag,CHO parental Ca,V1aR counter,OXTR potentiate,OX1R antag-1,OX1R antag-2,OX1R Fluo8 conf,CHO Ca counter
CCOC(=O)C1(CCOC)CCN(C/C=C/c2ccccc2OC)CC1,4.1,-1.9,6.3,-7.4,0.6,-3.2,.,.
C=CC(COCc1ccccc1)N([C@@H](Cc1ccccc1)C(=O)OC)S(=O)(=O)c1ccccc1Br (some centres not stated),5.6,29.1,5.2,-10.6,11.3,80.1*,10.6,19.7
O=C(CN1CCC(c2nc3ccccc3s2)CC1)NCc1cccs1,12.5,3.8,9.7,-11.9,2.6,51.8*,-5.4,-1.9
COc1ccccc1CNC(=O)COC(=O)c1cc(=O)[nH]c2ccccc12,-0.9,-12.5,0.9,-4.5,1.1,-5.5,.,.
O=C(N/N=C/c1ccc(Cl)cc1Cl)c1ccncc1,-1.6,-1.9,-0.6,-0.4,3.4,-10.4,.,.
Cn1cccc1C(=O)NC1CCCCCC1,-1.4,-15.3,0.1,0.7,5.2,-16.3,.,.
CN(C)c1cc(-c2ccc(Cl)cc2)oc(=O)c1Cl,-3.4,-16.2,-2.2,4.0,15.5,-32.1,.,.
C[C@H](CO)N1C[C@H](C)[C@@H](CN(C)S(=O)(=O)c2ccccc2)Oc2ccc(NC(=O)CCC(F)(F)F)cc2C1=O,1.2,2.5,0.6,-0.8,5.5,-5.0,.,.
O=C(CCC(=O)Nc1ccccc1Cl)NNC(=O)Nc1cccc([N+](=O)[O-])c1,1.7,-4.8,1.0,6.0,3.3,-3.0,.,.
Cc1ccccc1OCCC(=O)Nc1cccc(S(=O)(=O)Nc2ccccc2Cl)c1,4.5,-4.7,4.5,-11.3,58.0,45.3*,25.8,-2.5
O=C(COc1ccccc1)Nc1ccncc1Cl,1.2,-4.6,3.0,-3.5,11.9,-22.2,.,.
Cc1cc(C)nc(/N=C(\N)Nc2ccc(S(=O)(=O)Nc3nc(C)cc(C)n3)cc2)n1,1.0,-15.7,0.5,-1.3,31.6,-15.1,.,.
